Assay results as given in ChEMBL document CHEMBL4680124, “2-Styryl-4-aminoquinazoline derivatives as potent DNA-cleavage, p53-activation and in vivo effective anticancer agents” (Eur J Med Chem, 2020).

Experiments:
Assay type in all cases: functional, cell-based
[1] = system: T-24; assay: Cytotoxicity against human T-24 cells […] assessed as reduction in cell viability preincubated for 48 hrs and measured after 4 hrs by MTT assay
[2] = system: MGC-803; assay: Cytotoxicity against human MGC-803 cells expressing mutant type p53 assessed as reduction in cell viability preincubated for 48 hrs and measured after 4 hrs by MTT assay
[3] = system: DU-145; assay: Cytotoxicity against human DU145 cells expressing mutant type p53 assessed as reduction in cell viability preincubated for 48 hrs and measured after 4 hrs by MTT assay
Procedure, shortened: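 MTT assay. Cells grown in DMEM (T24, MGC-803, A549, HL-7702), RPMI-1640 (DU145) or DMEM-F12 (PC-3), each with 10% FBS. Exposed to 1.25–20 µM in medium with 1% DMSO for 48 h, then MTT for 4 h. Formazan dissolved in DMSO and read at 570 nm. Five wells per concentration; means ± SD of independent repeats.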

[4] = system: PC-3; assay: Cytotoxicity against human PC-3 cells assessed as reduction in cell viability preincubated for 48 hrs and measured after 4 hrs by MTT assay
[5] = system: A549; assay: Cytotoxicity against human A549 cells expressing wild type p53 assessed as reduction in cell viability preincubated for 48 hrs and measured after 4 hrs by MTT assay
[6] = system: L02; assay: Cytotoxicity against human HL-7702 cells expressing wild type p53 assessed as reduction in cell viability preincubated for 48 hrs and measured after 4 hrs by MTT assay

Compound	IC50 [1]	IC50 [2]	IC50 [3]	IC50 [4]	IC50 [5]	IC50 [6]
CN(C)CCNc1nc(/C=C/c2ccc3c(c2)OCO3)nc2ccccc12	66.4 µM	> 100 µM	> 100 µM	> 100 µM	> 100 µM	57.8 µM
COc1ccc(/C=C/c2nc(NCCN3CCOCC3)c3cc(Cl)ccc3n2)cc1OC	91.8 µM	> 100 µM	> 100 µM	> 100 µM	> 100 µM	> 100 µM
O=[N+]([O-])c1ccc(/C=C/c2nc(NCCN3CCCCC3)c3cc(Cl)ccc3n2)cc1	34.3 µM	20 µM	> 100 µM	> 100 µM	41.1 µM	> 100 µM
CCN(CC)CCCNc1nc(/C=C/c2ccc([N+](=O)[O-])cc2)nc2ccccc12	5.42 µM	8.25 µM	12.3 µM	15.4 µM	> 100 µM	5.3 µM
COc1ccc(/C=C/c2nc(NCCCN(C)C)c3cc(Cl)ccc3n2)cc1OC	> 100 µM	> 100 µM	> 100 µM	> 100 µM	> 100 µM	> 100 µM
CCN(CC)CCCNc1nc(/C=C/c2ccc3c(c2)OCO3)nc2ccc(Cl)cc12	9.74 µM	12.9 µM	> 100 µM	> 100 µM	> 100 µM	> 100 µM
COc1ccc(/C=C/c2nc(NCCN(C(C)C)C(C)C)c3ccccc3n2)cc1OC	6.5 µM	15.5 µM	15 µM	20.3 µM	38.8 µM	> 100 µM
COc1ccc(/C=C/c2nc(NCCCCN)c3cc(Cl)ccc3n2)cc1OC	7.82 µM	14.1 µM	20 µM	> 100 µM	50.5 µM	> 100 µM
CC(C)N(CCNc1nc(/C=C/c2ccc([N+](=O)[O-])cc2)nc2ccc(Cl)cc12)C(C)C	56.6 µM	17.3 µM	> 100 µM	> 100 µM	> 100 µM	> 100 µM
NCCCCNc1nc(/C=C/c2ccc3c(c2)OCO3)nc2ccc(Cl)cc12	5.65 µM	10.3 µM	50.3 µM	> 100 µM	9.82 µM	> 100 µM
CC(C)N(CCNc1nc(/C=C/c2ccc([N+](=O)[O-])cc2)nc2ccccc12)C(C)C	14.2 µM	29.1 µM	> 100 µM	> 100 µM	> 100 µM	8.96 µM
O=[N+]([O-])c1ccc(/C=C/c2nc(NCCN3CCOCC3)c3cc(Cl)ccc3n2)cc1	> 100 µM	> 100 µM	> 100 µM	> 100 µM	> 100 µM	> 100 µM
CCN(CC)CCNc1nc(/C=C/c2ccc3c(c2)OCO3)nc2ccccc12	8.68 µM	9.88 µM	16.3 µM	33.9 µM	46.9 µM	20.7 µM
CN(C)CCCNc1nc(/C=C/c2ccc3c(c2)OCO3)nc2ccccc12	8.81 µM	14 µM	25.4 µM	> 100 µM	> 100 µM	14.5 µM
CCN(CC)CCCNc1nc(/C=C/c2ccc(OC)c(OC)c2)nc2ccccc12	> 100 µM	> 100 µM	> 100 µM	> 100 µM	> 100 µM	> 100 µM
Clc1ccc2nc(/C=C/c3ccc4c(c3)OCO4)nc(NCCN3CCCCC3)c2c1	9.22 µM	14.7 µM	> 100 µM	> 100 µM	> 100 µM	> 100 µM
CN(C)CCCNc1nc(/C=C/c2ccc([N+](=O)[O-])cc2)nc2ccc(Cl)cc12	7.42 µM	6.67 µM	8.49 µM	5.32 µM	15.8 µM	> 100 µM
COc1ccc(/C=C/c2nc(NCCN(C)C)c3cc(Cl)ccc3n2)cc1OC	12.1 µM	11.8 µM	17.9 µM	23.6 µM	21.3 µM	80.5 µM
CN(C)CCNc1nc(/C=C/c2ccc([N+](=O)[O-])cc2)nc2ccc(Cl)cc12	6.97 µM	4.68 µM	6.76 µM	8.02 µM	> 100 µM	71.3 µM
CCN(CC)CCNc1nc(/C=C/c2ccc([N+](=O)[O-])cc2)nc2ccccc12	> 100 µM	> 100 µM	> 100 µM	> 100 µM	> 100 µM	44.5 µM
O=[N+]([O-])c1ccc(/C=C/c2nc(NCCN3CCOCC3)c3ccccc3n2)cc1	> 100 µM	> 100 µM	> 100 µM	> 100 µM	> 100 µM	> 100 µM

Compound	IC50 [1]	IC50 [2]	IC50 [3]	IC50 [4]	IC50 [5]	IC50 [6]
CCN(CC)CCNc1nc(/C=C/c2ccc(OC)c(OC)c2)nc2ccc(Cl)cc12	12.2 µM	16.8 µM	> 100 µM	> 100 µM	> 100 µM	91.2 µM
C(=C\c1nc(NCCN2CCCCC2)c2ccccc2n1)/c1ccc2c(c1)OCO2	6.38 µM	10.7 µM	8.53 µM	12.2 µM	39.6 µM	9.91 µM
CCN(CC)CCCNc1nc(/C=C/c2ccc3c(c2)OCO3)nc2ccccc12	> 100 µM	> 100 µM	> 100 µM	> 100 µM	> 100 µM	> 100 µM
CCN(CC)CCCNc1nc(/C=C/c2ccc([N+](=O)[O-])cc2)nc2ccc(Cl)cc12	7.12 µM	7.37 µM	8.12 µM	6.89 µM	76.4 µM	15 µM
COc1ccc(/C=C/c2nc(NCCN3CCCCC3)c3cc(Cl)ccc3n2)cc1OC	7.64 µM	13.5 µM	17.2 µM	21.2 µM	> 100 µM	13.9 µM
CN(C)CCCNc1nc(/C=C/c2ccc([N+](=O)[O-])cc2)nc2ccccc12	9.16 µM	15.7 µM	24.4 µM	> 100 µM	59.5 µM	21.4 µM
COc1ccc(/C=C/c2nc(NCCCN(C)C)c3ccccc3n2)cc1OC	88.4 µM	> 100 µM	> 100 µM	> 100 µM	> 100 µM	> 100 µM
CCN(CC)CCNc1nc(/C=C/c2ccc([N+](=O)[O-])cc2)nc2ccc(Cl)cc12	11 µM	7.12 µM	12.4 µM	> 100 µM	> 100 µM	> 100 µM
NCCCCNc1nc(/C=C/c2ccc3c(c2)OCO3)nc2ccccc12	41.2 µM	24.6 µM	> 100 µM	> 100 µM	> 100 µM	> 100 µM
COc1ccc(/C=C/c2nc(NCCN(C)C)c3ccccc3n2)cc1OC	> 100 µM	> 100 µM	> 100 µM	> 100 µM	> 100 µM	> 100 µM
C(=C\c1nc(NCCN2CCOCC2)c2ccccc2n1)/c1ccc2c(c1)OCO2	> 100 µM	> 100 µM	> 100 µM	> 100 µM	> 100 µM	> 100 µM
CN(C)CCNc1nc(/C=C/c2ccc([N+](=O)[O-])cc2)nc2ccccc12	8.95 µM	14.4 µM	15.7 µM	51.1 µM	33.9 µM	18 µM
O=[N+]([O-])c1ccc(/C=C/c2nc(NCCN3CCCCC3)c3ccccc3n2)cc1	36.2 µM	27.6 µM	> 100 µM	25.6 µM	28.2 µM	> 100 µM
COc1ccc(/C=C/c2nc(NCCCCN)c3ccccc3n2)cc1OC	30.9 µM	70.5 µM	> 100 µM	> 100 µM	> 100 µM	> 100 µM
COc1ccc(/C=C/c2nc(NCCN(C(C)C)C(C)C)c3cc(Cl)ccc3n2)cc1OC	14.8 µM	15.6 µM	> 100 µM	> 100 µM	> 100 µM	> 100 µM
CCN(CC)CCCNc1nc(/C=C/c2ccc(OC)c(OC)c2)nc2ccc(Cl)cc12	3.51 µM	8.42 µM	5.35 µM	6.25 µM	> 100 µM	5.17 µM
COc1ccc(/C=C/c2nc(NCCN3CCOCC3)c3ccccc3n2)cc1OC	> 100 µM	> 100 µM	> 100 µM	> 100 µM	> 100 µM	> 100 µM
Clc1ccc2nc(/C=C/c3ccc4c(c3)OCO4)nc(NCCN3CCOCC3)c2c1	38.3 µM	> 100 µM	> 100 µM	> 100 µM	> 100 µM	> 100 µM
CC(C)N(CCNc1nc(/C=C/c2ccc3c(c2)OCO3)nc2ccccc12)C(C)C	17.5 µM	11.3 µM	> 100 µM	> 100 µM	> 100 µM	21.2 µM
CN(C)CCCNc1nc(/C=C/c2ccc3c(c2)OCO3)nc2ccc(Cl)cc12	8.12 µM	17.2 µM	> 100 µM	> 100 µM	> 100 µM	> 100 µM
CN(C)CCNc1nc(/C=C/c2ccc3c(c2)OCO3)nc2ccc(Cl)cc12	9.61 µM	9.46 µM	> 100 µM	> 100 µM	> 100 µM	> 100 µM
